Source: article PMC3149845 (The Journal of neuroscience : the official journal of the …, 2011)
Read-outs that look alike come from different tables or passages of the source. Peptide text beside a SMILES is read from it.

Experiments:
smTas1R2:T40S+smTas1R3 = smTas1R2:T40S+smTas1R3 (Saimiri sciureus, UniProt A3QP08, T40S); assay: Ca2+ mobilization, mutated squirrel monkey receptor; assay type: cell-based, squirrel monkey (Saimiri sciureus); conditions: aspartame 10mM, neotame 1mM, sucralose 2 mM; compared with smTas1R2/smTas1R3
hTas1R2:I67S+hTas1R3 = hTas1R2:I67S+hTas1R3 (Homo sapiens, UniProt Q8TE23, I67S); assay: Ca2+ mobilization, mutated human receptor; assay type: cell-based; conditions: aspartame 10mM, neotame 1mM, sucralose 2 mM; compared with hTas1R2/hTas1R3
Procedure, shortened: (§1)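 HEK293E cells grown at 37°C in Opti-MEM with 5% FBS and seeded at 50,000/well. Cells co-lipofected with Tas1R plasmids and Gα16-gust44 (0.06 μg each per well); medium changed at 20 h, assayed 24 h later. Cells loaded 1 h with Fluo-4 AM in HEPES-buffered HBSS. Tastant added at 30 s; fluorescence (ex 488/em 525 nm) read every 2 s for 150 s more. ΔF/F normalised to human receptor maximal sucralose response; mean ± SEM, three independent experiments.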

[1] = biological target: smTas1R2:S67I/E142D+smTas1R3 (Saimiri sciureus, UniProt A3QP08, E142D/S67I); assay: Ca2+ mobilization, mutated squirrel monkey receptor; assay type: cell-based, squirrel monkey (Saimiri sciureus); conditions: for response in dose-response experiment: versus smTas1R2+smTas1R3; for Bottom (B) of sigmoid dose-response fit / Top (T) of sigmoid dose-response fit: ΔF/F normalized to maximum response of hTas1R2/hTas1R3 to neotame
smTas1R2:S67I+smTas1R3 = smTas1R2:S67I+smTas1R3 (Saimiri sciureus, UniProt A3QP08, S67I); assay: as above; assay type: cell-based, squirrel monkey (Saimiri sciureus); conditions: aspartame 10mM, neotame 1mM, sucralose 2 mM; compared with smTas1R2/smTas1R3
hTas1R2/hTas1R3 = biological target: T1, hTas1R2/hTas1R3 (Homo sapiens, UniProt Q8TE23); assay: Ca2+ mobilization, wild type human sweet taste receptor; assay type: cell-based; conditions: for response in dose-response experiment: HEK293E cells with Gα16-gust44; for Bottom (B) of sigmoid dose-response fit / Top (T) of sigmoid dose-response fit: ΔF/F normalized to maximum response of hTas1R2/hTas1R3 to neotame
T1 sequence (Q8TE23 20-839): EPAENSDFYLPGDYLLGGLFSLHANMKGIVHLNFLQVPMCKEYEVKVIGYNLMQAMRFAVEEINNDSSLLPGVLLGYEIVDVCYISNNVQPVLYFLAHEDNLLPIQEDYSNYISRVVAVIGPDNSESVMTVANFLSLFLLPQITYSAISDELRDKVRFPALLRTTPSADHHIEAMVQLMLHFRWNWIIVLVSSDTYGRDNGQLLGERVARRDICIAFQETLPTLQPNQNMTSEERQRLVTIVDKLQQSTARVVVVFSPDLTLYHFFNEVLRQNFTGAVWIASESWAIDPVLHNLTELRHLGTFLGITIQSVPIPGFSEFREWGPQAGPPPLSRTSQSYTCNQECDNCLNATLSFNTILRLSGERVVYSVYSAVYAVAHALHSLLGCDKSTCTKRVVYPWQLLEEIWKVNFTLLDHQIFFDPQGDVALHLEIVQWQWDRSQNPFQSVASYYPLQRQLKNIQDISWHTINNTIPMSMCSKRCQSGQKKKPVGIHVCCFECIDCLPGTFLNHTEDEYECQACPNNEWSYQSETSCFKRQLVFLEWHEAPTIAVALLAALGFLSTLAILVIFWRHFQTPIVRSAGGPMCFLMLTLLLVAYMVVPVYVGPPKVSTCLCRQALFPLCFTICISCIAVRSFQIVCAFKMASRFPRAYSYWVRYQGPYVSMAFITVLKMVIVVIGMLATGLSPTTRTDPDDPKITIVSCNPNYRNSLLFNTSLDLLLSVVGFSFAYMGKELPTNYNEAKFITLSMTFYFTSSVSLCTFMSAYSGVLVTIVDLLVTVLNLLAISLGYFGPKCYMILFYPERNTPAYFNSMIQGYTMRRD
T1 sequence (Q7RTX0 21-852 partner): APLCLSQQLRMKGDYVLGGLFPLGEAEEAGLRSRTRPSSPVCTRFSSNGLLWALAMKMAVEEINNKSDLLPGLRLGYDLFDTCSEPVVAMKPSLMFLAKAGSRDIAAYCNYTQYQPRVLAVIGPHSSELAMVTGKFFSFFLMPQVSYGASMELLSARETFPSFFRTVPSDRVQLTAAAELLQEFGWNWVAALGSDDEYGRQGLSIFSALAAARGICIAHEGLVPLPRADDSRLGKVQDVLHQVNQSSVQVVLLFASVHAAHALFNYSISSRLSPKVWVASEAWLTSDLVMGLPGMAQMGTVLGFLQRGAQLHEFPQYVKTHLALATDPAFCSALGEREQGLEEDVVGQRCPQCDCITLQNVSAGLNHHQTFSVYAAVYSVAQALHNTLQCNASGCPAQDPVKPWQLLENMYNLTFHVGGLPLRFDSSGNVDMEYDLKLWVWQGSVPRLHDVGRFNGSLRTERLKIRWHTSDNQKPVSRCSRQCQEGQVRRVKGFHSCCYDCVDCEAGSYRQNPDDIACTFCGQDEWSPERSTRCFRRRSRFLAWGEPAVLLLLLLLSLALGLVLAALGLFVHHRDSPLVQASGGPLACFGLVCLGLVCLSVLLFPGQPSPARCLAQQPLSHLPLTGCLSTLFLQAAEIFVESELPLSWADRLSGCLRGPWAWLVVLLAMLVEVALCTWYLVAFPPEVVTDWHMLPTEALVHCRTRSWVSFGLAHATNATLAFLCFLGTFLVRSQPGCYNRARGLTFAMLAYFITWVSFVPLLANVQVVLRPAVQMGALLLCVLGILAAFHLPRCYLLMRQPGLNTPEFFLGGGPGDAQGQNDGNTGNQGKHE
Procedure, shortened: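 HEK293E cells (Opti-MEM, 5% FBS, 37°C) were seeded at 50,000/well and cotransfected with Tas1R plasmids and Gα16-gust44 (0.06 μg each per well). Medium changed at 20 h; assayed 24 h later after 1 h loading with 3 μm Fluo-4 AM in HBSS/20 mm HEPES. Fluorescence (ex 488/em 525 nm) read 2 s apart; tastant added at 30 s, 150 s further. Peak ΔF/F sigmoid-fitted; three independent experiments.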

[2] = biological target: smTas1R2:T40S/S67I/E142D+smTas1R3 (Saimiri sciureus, UniProt A3QP08, E142D/S67I/T40S); assay: Ca2+ mobilization, mutated squirrel monkey receptor; assay type: cell-based, squirrel monkey (Saimiri sciureus); conditions: for calcium response to sweetener: aspartame 10mM, neotame 1mM, sucralose 2 mM, compared with smTas1R2/smTas1R3; for response in dose-response experiment: versus smTas1R2+smTas1R3; for Bottom (B) of sigmoid dose-response fit / Top (T) of sigmoid dose-response fit: ΔF/F normalized to maximum response of hTas1R2/hTas1R3 to neotame
[3] = biological target: hTas1R2:S40T/V66L/I67S/D142E+hTas1R3 (Homo sapiens, UniProt Q8TE23, D142E/I67S/S40T/V66L); assay: Ca2+ mobilization, mutated human receptor; assay type: cell-based; conditions: aspartame 10mM, neotame 1mM, sucralose 2 mM; compared with hTas1R2/hTas1R3
Procedure, shortened: as §1

[4] = biological target: smTas1R2:T40S/L66V/S67I/E142D+smTas1R3 (Saimiri sciureus, UniProt A3QP08, E142D/L66V/S67I/T40S); assay: Ca2+ mobilization, mutated squirrel monkey receptor; assay type: cell-based, squirrel monkey (Saimiri sciureus); conditions: aspartame 10mM, neotame 1mM, sucralose 2 mM; compared with smTas1R2/smTas1R3
[5] = HEK293E cells with Gα16-gust44, dose-response, calcium mobilization

Sequence of smTas1R2:T40S/S67I/E142D+smTas1R3 (A3QP08 20-834 T40S/S67I/E142D): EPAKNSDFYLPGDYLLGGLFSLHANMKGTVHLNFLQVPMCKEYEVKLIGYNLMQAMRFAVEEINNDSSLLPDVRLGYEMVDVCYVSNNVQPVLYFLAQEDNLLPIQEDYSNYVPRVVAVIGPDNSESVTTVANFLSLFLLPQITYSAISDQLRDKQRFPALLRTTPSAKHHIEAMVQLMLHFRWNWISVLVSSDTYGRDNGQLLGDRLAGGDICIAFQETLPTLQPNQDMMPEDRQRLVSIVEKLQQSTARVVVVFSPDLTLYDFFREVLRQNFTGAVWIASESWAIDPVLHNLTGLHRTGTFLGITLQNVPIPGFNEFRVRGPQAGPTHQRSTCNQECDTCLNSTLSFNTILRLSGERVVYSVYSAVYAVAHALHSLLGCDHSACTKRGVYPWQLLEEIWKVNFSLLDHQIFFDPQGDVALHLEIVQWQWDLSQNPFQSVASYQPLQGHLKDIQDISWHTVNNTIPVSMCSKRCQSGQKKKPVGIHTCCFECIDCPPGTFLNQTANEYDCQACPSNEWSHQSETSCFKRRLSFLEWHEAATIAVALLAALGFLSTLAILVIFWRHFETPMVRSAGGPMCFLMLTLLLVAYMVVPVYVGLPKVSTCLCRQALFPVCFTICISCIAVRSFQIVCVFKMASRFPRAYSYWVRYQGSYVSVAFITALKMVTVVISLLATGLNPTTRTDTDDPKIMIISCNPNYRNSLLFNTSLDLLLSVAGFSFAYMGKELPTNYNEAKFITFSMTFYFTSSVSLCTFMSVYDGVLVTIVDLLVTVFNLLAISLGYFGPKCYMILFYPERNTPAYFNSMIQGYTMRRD
Sequence of smTas1R2:S67I/E142D+smTas1R3 (A3QP08 20-834 S67I/E142D): as the sequence (A3QP08 20-834 T40S/S67I/E142D) above, with S21T counted along it
Sequence of hTas1R2:S40T/V66L/I67S/D142E+hTas1R3 (Q8TE23 20-839 S40T/V66L/I67S/D142E, one chain of several): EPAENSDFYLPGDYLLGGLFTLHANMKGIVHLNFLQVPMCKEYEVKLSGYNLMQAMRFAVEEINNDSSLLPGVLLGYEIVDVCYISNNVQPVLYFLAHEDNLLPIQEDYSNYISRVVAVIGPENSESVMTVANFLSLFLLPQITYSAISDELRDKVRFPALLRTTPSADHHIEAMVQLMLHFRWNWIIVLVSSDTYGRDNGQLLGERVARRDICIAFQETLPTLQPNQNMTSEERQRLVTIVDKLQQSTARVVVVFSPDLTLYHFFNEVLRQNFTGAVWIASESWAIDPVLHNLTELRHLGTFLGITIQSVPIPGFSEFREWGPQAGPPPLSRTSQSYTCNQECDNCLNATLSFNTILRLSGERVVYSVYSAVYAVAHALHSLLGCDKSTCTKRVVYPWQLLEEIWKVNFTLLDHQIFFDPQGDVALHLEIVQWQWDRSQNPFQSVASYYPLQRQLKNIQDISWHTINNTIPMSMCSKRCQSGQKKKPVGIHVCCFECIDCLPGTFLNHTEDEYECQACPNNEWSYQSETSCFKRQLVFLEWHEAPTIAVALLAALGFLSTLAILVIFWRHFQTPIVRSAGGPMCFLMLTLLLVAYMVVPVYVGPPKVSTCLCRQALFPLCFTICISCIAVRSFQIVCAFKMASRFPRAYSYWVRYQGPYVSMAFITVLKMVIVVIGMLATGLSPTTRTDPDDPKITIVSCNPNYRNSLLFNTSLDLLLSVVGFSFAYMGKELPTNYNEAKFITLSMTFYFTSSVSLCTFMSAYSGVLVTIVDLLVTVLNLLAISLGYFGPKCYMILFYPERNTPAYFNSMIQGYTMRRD
Sequence of smTas1R2:T40S+smTas1R3 (A3QP08 20-834 T40S): as the sequence (A3QP08 20-834 T40S/S67I/E142D) above, with I48S, D123E counted along it
Sequence of smTas1R2:T40S/L66V/S67I/E142D+smTas1R3 (A3QP08 20-834 T40S/L66V/S67I/E142D): as the sequence (A3QP08 20-834 T40S/S67I/E142D) above, with L47V counted along it
Sequence of smTas1R2:S67I+smTas1R3 (A3QP08 20-834 S67I): as the sequence (A3QP08 20-834 T40S/S67I/E142D) above, with S21T, D123E counted along it
Sequence of hTas1R2:I67S+hTas1R3 (Q8TE23 20-839 I67S, one chain of several): as the sequence (Q8TE23 20-839 S40T/V66L/I67S/D142E, one chain of several) above, with T21S, L47V, E123D counted along it

| Compound | calcium response to sweetener (smTas1R2:T40S+smTas1R3) | calcium response to sweetener (hTas1R2:I67S+hTas1R3) | EC50 [1] | response in dose-response experiment ([1]; dose-response) | Bottom (B) of sigmoid dose-response fit [1] | Top (T) of sigmoid dose-response fit [1] | calcium response to sweetener (smTas1R2:S67I+smTas1R3) | EC50 (hTas1R2/hTas1R3) | response in dose-response experiment (hTas1R2/hTas1R3) | Bottom (B) of sigmoid dose-response fit (hTas1R2/hTas1R3) | Top (T) of sigmoid dose-response fit (hTas1R2/hTas1R3) | EC50 [2] | calcium response to sweetener [2] | response in dose-response experiment ([2]; dose-response) | Bottom (B) of sigmoid dose-response fit [2] | Top (T) of sigmoid dose-response fit [2] | calcium response to sweetener [3] | calcium response to sweetener [4] | EC50 [1, 5] | EC50 [2, 5] |
| --- | --- | --- | --- | --- | --- | --- | --- | --- | --- | --- | --- | --- | --- | --- | --- | --- | --- | --- | --- | --- |
| COC(=O)[C@H](Cc1ccccc1)NC(=O)[C@@H](N)CC(=O)O [aspartame, L-α-aspartly-L-phenylalanine methyl ester] (H-Asp-Phe-OMe) | not able to recover | mild phenotype | 5.6 mM | good response | −0.6682 | 26.17 | not able to recover | 5 mM | good response | 7.074 | 73.32 | 1200 µM | significant responses | good response | −2.882 | 32.61 | greatly impaired | significant responses | – | – |
| COC(=O)[C@H](Cc1ccccc1)NC(=O)[C@H](CC(=O)O)NCCC(C)(C)C [neotame] | not able to recover | slightly reduced response | – | good responses | −5.754 | 56.59 | not able to recover | – | good response | −165.1 | 92.82 | – | significant responses | good responses | −4.671 | 51.73 | greatly impaired | significant responses | 1 mM | 280 µM |
